# How the values were obtained:
# [1] = (§1) Inhibition of full-length myosin ATPase activity in bovine cardiac myofibrils; type: subcellular, Bos taurus, Heart
# Procedure, shortened: (§2)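 Bovine cardiac myofibril ATPase assay run at a calcium level giving 75% of maximal activity.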
# [2] = Solubility of the compound at pH 6.8 by shake flask method; type: physicochemical; conditions: buffer
# Procedure, shortened: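 Shake-flask solubility at pH 6.8; solid form not characterized.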
# [3] = Bioavailability in Sprague-Dawley rat at 1 mg/kg, po or 1 mg/kg, iv; type: ADME, organism-based; conditions: in vivo
# Procedure, shortened: (§3)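 Rat PK with iv and po administration at 1 mg/kg. Clearance and half-life came from the iv arm, and bioavailability from the iv/po comparison.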
# [4] = Clearance in Sprague-Dawley rat at 1 mg/kg; conditions: in vivo
# [5] = Half life in Sprague-Dawley rat at 1 mg/kg; type: ADME, organism-based; conditions: in vivo; procedure, shortened: as §3
# [6] = Metabolic stability in rat liver microsomes assessed as intrinsic clearance measured upto 90mins by HPLC/MS/MS analysis; type: ADME, Microsome; conditions: read-out: CLH
# [7] = Plasma protein binding in rat plasma assessed as unbound concentration at 5 uM incubated for 6 hrs by HPLC analysis; type: ADME, cell-free
# [8] = Metabolic stability in human liver microsomes assessed as intrinsic clearance measured upto 90mins by HPLC/MS/MS analysis; type: ADME, Microsome; conditions: read-out: CLH
# [9] = Clearance in Sprague-Dawley rat at 1 mg/kg; type: ADME, organism-based; conditions: in vivo; procedure, shortened: as §3
# [10] = Plasma protein binding in rat assessed as unbound fraction; type: ADME, cell-free
# [11] = Oral bioavailability in Sprague-Dawley rat at 2 mg/kg; type: ADME, organism-based; conditions: in vivo
# Procedure, shortened: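 Multi-species PK study in male animals, n = 3 per group (dog IV arm n = 2). Iv and oral dosing with plasma concentration–time profiles yielding Cmax, tmax, AUC0–t, CL, Vss, t1/2 and F.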
# Bos taurus = organism: Bos taurus; experiment: as §1; type: subcellular; conditions: Heart, Myofibril; procedure, shortened: as §2
# [12] = Plasma protein binding in human assessed as unbound fraction; type: ADME, cell-free
# [13] = Unbound clearance in Sprague-Dawley rat at 0.5 mg/kg; type: ADME, organism-based; conditions: in vivo
# Procedure, shortened: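 Rat in vivo clearance at a 0.5 mg/kg dose was divided by the rat plasma free fraction to give unbound clearance.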
# [14] = Bioavailability in Sprague-Dawley rat at 2 to 6 mg/kg, po and 1 mg/kg, iv; conditions: in vivo
IC50 [1],CLint scaled [6],"fraction unbound at 6 h, 5 µM [7]",CLint scaled [8],fraction unbound [10],Structure (SMILES),other results
> 39000 nM,–,–,–,–,COCCc1nc(-c2ccc3c(c2)CC[C@H]3NC(=O)c2cnn(C)c2)no1,–
3200 nM,–,–,–,–,Cn1cc(C(=O)N[C@@H]2CCc3cc(-c4noc(C5CCC5)n4)ccc32)cn1,solubility thermodynamic [2]: 14 µM
1900 nM,< 21 mL/min/kg,0.049,< 11 mL/min/kg,–,Cc1cc(C(=O)N[C@@H]2CCc3cc(-c4noc(C5CC5)n4)ccc32)ccn1,bioavailability [3]: 70%; clearance [4]: 3 mL/min/kg; half-life [5]: 13.8 h; clearance [9]: 3 mL/min/kg
1000 nM,> 124 mL/min/kg,0.023,> 62 mL/min/kg,–,CCc1nc(-c2ccc3c(c2)CCC3NC(=O)c2ccccc2)no1 (racemic),–
4100 nM,–,–,–,–,CC(C)c1nc(-c2ccc3c(c2)CC[C@H]3NC(=O)c2cnn(C)c2)no1,–
1900 nM,< 21 mL/min/kg,0.17,< 11 mL/min/kg,0.089,CC(C)c1nc(-c2ccc3c(c2)CC[C@H]3NC(=O)c2nnn(C)n2)no1,bioavailability [3]: 52%; clearance [4]: 16 mL/min/kg; half-life [5]: 4.6 h; clearance [9]: 16 mL/min/kg
2700 nM,23 mL/min/kg,0.053,< 11 mL/min/kg,–,Cc1cc(C(=O)N[C@@H]2CCc3cc(-c4noc(C(C)C)n4)ccc32)ccn1,bioavailability [3]: 79%; clearance [4]: 14 mL/min/kg; half-life [5]: 4.6 h; clearance [9]: 14 mL/min/kg
1900 nM,> 124 mL/min/kg,0.043,24 mL/min/kg,–,Cc1nc(-c2ccc3c(c2)CCC3NC(=O)c2ccccc2)no1 (racemic),–
7100 nM,< 21 mL/min/kg,0.097,< 11 mL/min/kg,–,Cc1cc(C(=O)NC2CCc3cc(-c4noc(C)n4)ccc32)ccn1 (racemic),–
1800 nM,24 mL/min/kg,0.092,< 11 mL/min/kg,0.046,CCc1nc(-c2ccc3c(c2)CC[C@H]3NC(=O)c2cc(C)ncn2)no1,bioavailability [3]: 26%; clearance [4]: 20 mL/min/kg; half-life [5]: 5.9 h; clearance [9]: 20 mL/min/kg
1200 nM,23 mL/min/kg,0.084,< 11 mL/min/kg,0.021,CCc1nc(-c2ccc3c(c2)CC[C@H]3NC(=O)c2ccnc(C)c2)no1,bioavailability [3]: 32%; clearance [4]: 13 mL/min/kg; half-life [5]: 3.5 h; clearance [9]: 13 mL/min/kg
1000 nM,< 21 mL/min/kg,0.12,< 11 mL/min/kg,0.077,Cn1nnc(C(=O)N[C@@H]2CCc3cc(-c4noc(C5CC5)n4)ccc32)n1,clearance [4]: 5 mL/min/kg; bioavailability [11]: 100%; half-life [5]: 17.8 h; clearance [9]: 5 mL/min/kg
> 39000 nM,–,–,–,–,CCc1nc(-c2ccc3c(c2)CCN3C(=O)NCc2ccccc2)no1,IC15 (Bos taurus): > 39000 nM
2500 nM,46 mL/min/kg,0.064,< 11 mL/min/kg,–,Cc1nc(-c2ccc3c(c2)CCC3NC(=O)c2oncc2C)no1 (racemic),–
6800 nM,< 21 mL/min/kg,0.082,< 11 mL/min/kg,0.082,COCc1nc(-c2ccc3c(c2)CC[C@H]3NC(=O)c2cnn(C)c2)no1,fraction unbound [12]: 0.12; solubility thermodynamic [2]: 63 µM
800 nM,–,0.1,< 11 mL/min/kg,0.051,CCc1nc(-c2ccc3c(c2)CC[C@H]3NC(=O)c2ocnc2C)no1,bioavailability [3]: 0%; clearance [4]: 40 mL/min/kg; half-life [5]: 14.7 h; clearance [9]: 40 mL/min/kg
> 39000 nM,–,–,–,–,Cn1cc(C(=O)N[C@@H]2CCc3cc(-c4noc(CCO)n4)ccc32)cn1,–
2700 nM,–,–,–,–,CCc1nc(-c2ccc3c(c2)CCN3C(=O)COc2ccccc2)no1,IC15 (Bos taurus): 900 nM
> 39000 nM,–,–,–,–,CCc1nc(-c2ccc3c(c2)CCN3C(=O)OCc2ccccc2)no1,IC15 (Bos taurus): 1300 nM

IC50 [1],CLint scaled [6],"fraction unbound at 6 h, 5 µM [7]",CLint scaled [8],fraction unbound [10],Structure (SMILES),other results
1100 nM,66 mL/min/kg,0.2,< 11 mL/min/kg,0.2,CCc1nc(-c2ccc3c(c2)CC[C@H]3NC(=O)c2cn[nH]c2)no1,bioavailability [3]: 10%; clearance [4]: 63 mL/min/kg; half-life [5]: 1.4 h; clearance [9]: 63 mL/min/kg
8100 nM,48 mL/min/kg,0.072,< 11 mL/min/kg,–,Cc1cc(C(=O)NC2CCc3cc(-c4noc(C)n4)ccc32)on1 (racemic),–
2400 nM,< 21 mL/min/kg,0.024,< 11 mL/min/kg,0.024,Cn1cc(C(=O)N[C@@H]2CCc3cc(-c4noc(C(F)F)n4)ccc32)cn1,fraction unbound [12]: 0.057; solubility thermodynamic [2]: 37 µM
> 39000 nM,–,–,–,–,CCc1nc(-c2ccc3c(c2)CCN3CCc2ccccc2)no1,IC15 (Bos taurus): 3400 nM
> 39000 nM,–,–,–,–,CCc1nc(-c2ccc3c(c2)CCN3C(=O)CCc2ccccc2)no1,IC15 (Bos taurus): > 39000 nM
1700 nM,< 21 mL/min/kg,0.18,< 11 mL/min/kg,0.046,CCc1nc(-c2ccc3c(c2)CC[C@H]3NC(=O)c2cnc(C)o2)no1,bioavailability [3]: 13%; clearance [4]: 21 mL/min/kg; half-life [5]: 4.1 h; clearance [9]: 21 mL/min/kg
4400 nM,< 21 mL/min/kg,0.065,< 11 mL/min/kg,0.065,Cc1nc(-c2ccc3c(c2)CC[C@H]3NC(=O)c2cnn(C)c2)no1,fraction unbound [12]: 0.14; CL free [13]: 32.3 mL/min/kg; solubility thermodynamic [2]: 86 µM
1200 nM,–,0.31,< 11 mL/min/kg,–,CCc1nc(-c2ccc3c(c2)CC[C@H]3NC(=O)c2ccnnc2)no1,bioavailability [3]: 16%; clearance [4]: 44 mL/min/kg; half-life [5]: 6.6 h; clearance [9]: 44 mL/min/kg
900 nM,< 21 mL/min/kg,0.29,< 11 mL/min/kg,0.11,CCc1nc(-c2ccc3c(c2)CC[C@H]3NC(=O)c2nnn(C)n2)no1,clearance [4]: 20 mL/min/kg; half-life [5]: 6.3 h; clearance [9]: 20 mL/min/kg; bioavailability [14]: 53%
2700 nM,–,–,–,0.042,Cn1cc(C(=O)N[C@@H]2CCc3cc(-c4noc(C5CC5)n4)ccc32)cn1,fraction unbound [12]: 0.056; solubility thermodynamic [2]: 33 µM
19100 nM,–,–,–,–,CCc1nc(-c2ccc3c(c2)CCN3C(=O)Cc2ccccc2)no1,IC15 (Bos taurus): 3500 nM
> 39000 nM,–,–,–,–,CCc1nc(-c2ccc3c(c2)CCN3C(=O)c2ccccc2)no1,IC15 (Bos taurus): > 39000 nM
> 39000 nM,–,–,–,–,CCc1nc(-c2ccc3c(c2)CCN3C(=O)CSc2ccccc2)no1,IC15 (Bos taurus): > 39000 nM
7600 nM,< 21 mL/min/kg,0.089,< 11 mL/min/kg,–,Cc1nc(-c2ccc3c(c2)CCC3NC(=O)c2cnc(C)n2C)no1 (racemic),–
> 39000 nM,< 21 mL/min/kg,0.15,< 11 mL/min/kg,–,Cc1nc(-c2ccc3c(c2)CC[C@@H]3NC(=O)c2cnn(C)c2)no1,CL free [13]: 395 mL/min/kg
> 39000 nM,–,–,–,–,CCc1nc(-c2ccc3c(c2)CCN3C(=O)Nc2ccccc2)no1,IC15 (Bos taurus): > 39000 nM
5100 nM,< 21 mL/min/kg,0.19,< 11 mL/min/kg,–,Cc1nc(-c2ccc3c(c2)CCC3NC(=O)c2nnn(C)n2)no1 (racemic),–
> 39000 nM,–,–,–,–,Cn1cc(C(=O)N[C@@H]2CCc3cc(-c4ncon4)ccc32)cn1,–
